Experimental data published in ChEMBL document CHEMBL1811814, “Synthesis and evaluation of indole, pyrazole, chromone and pyrimidine based conjugates for tumor growth inhibitory activities--development of highly efficacious cytotoxic agents” (Eur J Med Chem, 2010).

Tests used:
Format in all cases: functional
Parameters in all cases: scale not given: the % may be the effect or the level left
SW-620 = experiment: Growth inhibition of human SW620 cells assessed tumor cell growth at 10^-5 M
Method in brief: (§1)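 Single-dose screen at 10^-5 M across the 60 human tumor cell line panel, run to NCI standards. The value is the percent growth of each cell line in the presence of compound. Compounds active at this dose moved on to five-concentration testing (10^-4 to 10^-8 M).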

786-0 = experiment: Growth inhibition of human 786-0 cells assessed tumor cell growth at 10^-5 M
Method in brief: (§2)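 NCI 60-human-tumor-cell-line panel screen. Each compound was tested at a single concentration of 10^-5 M, and percent growth of tumor cells was recorded for each cell line. Growth inhibition was expressed from these percent-growth values.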

OVCAR-5 = experiment: Growth inhibition of human OVCAR5 cells assessed tumor cell growth at 10^-5 M; method in brief: as §2
OVCAR-8 = experiment: Growth inhibition of human OVCAR8 cells assessed tumor cell growth at 10^-5 M; method in brief: as §2
SK-MEL-28 = experiment: Growth inhibition of human SK-MEL-28 cells assessed tumor cell growth at 10^-5 M; method in brief: as §2
CCRF-CEM = experiment: Growth inhibition of human CCRF-CEM cells assessed tumor cell growth at 10^-5 M; method in brief: as §2
HOP-62 = experiment: Growth inhibition of human HOP62 cells assessed tumor cell growth at 10^-5 M; method in brief: as §2
SF-268 = experiment: Growth inhibition of human SF268 cells assessed tumor cell growth at 10^-5 M; method in brief: as §2
K562 = experiment: Growth inhibition of human K562 cells assessed tumor cell growth at 10^-5 M; method in brief: as §2
KM12 = experiment: Growth inhibition of human KM12 cells assessed tumor cell growth at 10^-5 M; method in brief: as §2
HT-29 = experiment: Growth inhibition of human HT-29 cells assessed tumor cell growth at 10^-5 M; method in brief: as §2
MDA-MB-468 = experiment: Growth inhibition of human MDA-MB-468 cells assessed tumor cell growth at 10^-5 M; method in brief: as §2
TK-10 = experiment: Growth inhibition of human TK10 cells assessed tumor cell growth at 10^-5 M; method in brief: as §1
SNB-19 = experiment: Growth inhibition of human SNB19 cells assessed tumor cell growth at 10^-5 M; method in brief: as §1
UACC-257 = experiment: Growth inhibition of human UACC257 cells assessed tumor cell growth at 10^-5 M; method in brief: as §1
MCF7 = experiment: Growth inhibition of human MCF7 cells assessed tumor cell growth at 10^-5 M; method in brief: as §2
NCI-H460 = experiment: Growth inhibition of human NCI-H460 cells assessed tumor cell growth at 10^-5 M; method in brief: as §2
HL-60(TB) = experiment: Growth inhibition of human HL-60(TB) cells assessed tumor cell growth at 10^-5 M
Method in brief: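 HL-60(TB), part of the 60-line panel, tested at a single concentration of 10^-5 M. The read-out is percent tumor cell growth relative to untreated growth.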

BT-549 = experiment: Growth inhibition of human BT549 cells assessed tumor cell growth at 10^-5 M; method in brief: as §2
NCI/ADR-RES = experiment: Growth inhibition of human NCI/ADR-RES cells assessed tumor cell growth at 10^-5 M; method in brief: as §2
EKVX = experiment: Growth inhibition of human EKVX cells assessed tumor cell growth at 10^-5 M; method in brief: as §2
A498 = experiment: Growth inhibition of human A498 cells assessed tumor cell growth at 10^-5 M; method in brief: as §2
RXF 393 = experiment: Growth inhibition of human RXF393 cells assessed tumor cell growth at 10^-5 M; method in brief: as §2
COLO 205 = experiment: Growth inhibition of human COLO205 cells assessed tumor cell growth at 10^-5 M; method in brief: as §2
DU-145 = experiment: Growth inhibition of human DU145 cells assessed tumor cell growth at 10^-5 M; method in brief: as §2
SK-MEL-5 = experiment: Growth inhibition of human SK-MEL-5 cells assessed tumor cell growth at 10^-5 M; method in brief: as §2
SF-295 = experiment: Growth inhibition of human SF295 cells assessed tumor cell growth at 10^-5 M; method in brief: as §2
UO-31 = experiment: Growth inhibition of human UO31 cells assessed tumor cell growth at 10^-5 M; method in brief: as §1
ACHN = experiment: Growth inhibition of human ACHN cells assessed tumor cell growth at 10^-5 M; method in brief: as §2
LOX IMVI = experiment: Growth inhibition of human LOXIMVI cells assessed tumor cell growth at 10^-5 M; method in brief: as §2
CAKI-1 = experiment: Growth inhibition of human Caki1 cells assessed tumor cell growth at 10^-5 M; method in brief: as §2
OVCAR-4 = experiment: Growth inhibition of human OVCAR4 cells assessed tumor cell growth at 10^-5 M; method in brief: as §2
M14 = experiment: Growth inhibition of human M14 cells assessed tumor cell growth at 10^-5 M; method in brief: as §2
MOLT-4 = experiment: Growth inhibition of human MOLT4 cells assessed tumor cell growth at 10^-5 M; method in brief: as §2
UACC-62 = experiment: Growth inhibition of human UACC62 cells assessed tumor cell growth at 10^-5 M; method in brief: as §1
PC-3 = experiment: Growth inhibition of human PC3 cells assessed tumor cell growth at 10^-5 M; method in brief: as §2
[1] = Growth inhibition of human Hs 578T cells assessed tumor cell growth at 10^-5 M; method in brief: as §2
A549 = experiment: Growth inhibition of human A549 cells assessed tumor cell growth at 10^-5 M; method in brief: as §2
MDA-MB-231 = experiment: Growth inhibition of human MDA-MB-231 cells assessed tumor cell growth at 10^-5 M; method in brief: as §2
NCI-H522 = experiment: Growth inhibition of human NCI-H522 cells assessed tumor cell growth at 10^-5 M; method in brief: as §2
HCT-15 = experiment: Growth inhibition of human HCT15 cells assessed tumor cell growth at 10^-5 M; method in brief: as §2
OVCAR-3 = experiment: Growth inhibition of human OVCAR3 cells assessed tumor cell growth at 10^-5 M; method in brief: as §2
T47D = experiment: Growth inhibition of human T47D cells assessed tumor cell growth at 10^-5 M; method in brief: as §1
SK-OV-3 = experiment: Growth inhibition of human SKOV3 cells assessed tumor cell growth at 10^-5 M; method in brief: as §2
NCI-H226 = experiment: Growth inhibition of human NCI-H226 cells assessed tumor cell growth at 10^-5 M; method in brief: as §2
HOP-92 = experiment: Growth inhibition of human HOP92 cells assessed tumor cell growth at 10^-5 M; method in brief: as §2
HCC 2998 = experiment: Growth inhibition of human HCC2998 cells assessed tumor cell growth at 10^-5 M; method in brief: as §2
MDA-MB-435 = experiment: Growth inhibition of human MDA-MB-435 cells assessed tumor cell growth at 10^-5 M; method in brief: as §2
NCI-H23 = experiment: Growth inhibition of human NCI-H23 cells assessed tumor cell growth at 10^-5 M; method in brief: as §2
IGROV-1 = experiment: Growth inhibition of human IGROV1 cells assessed tumor cell growth at 10^-5 M; method in brief: as §2
Malme-3M = experiment: Growth inhibition of human MALME-3M cells assessed tumor cell growth at 10^-5 M; method in brief: as §2
SN12C = experiment: Growth inhibition of human SN12C cells assessed tumor cell growth at 10^-5 M; method in brief: as §2
SF-539 = experiment: Growth inhibition of human SF539 cells assessed tumor cell growth at 10^-5 M; method in brief: as §2
NCI-H322M = experiment: Growth inhibition of human NCI-H322M cells assessed tumor cell growth at 10^-5 M; method in brief: as §2
SK-MEL-2 = experiment: Growth inhibition of human SK-MEL-2 cells assessed tumor cell growth at 10^-5 M; method in brief: as §2
U-251 = experiment: Growth inhibition of human U251 cells assessed tumor cell growth at 10^-5 M; method in brief: as §1
SNB-75 = experiment: Growth inhibition of human SNB75 cells assessed tumor cell growth at 10^-5 M; method in brief: as §1
HCT-116 = experiment: Growth inhibition of human HCT116 cells assessed tumor cell growth at 10^-5 M; method in brief: as §2

C=CCn1cc(/C=C2\C(=O)N(c3cccc(Cl)c3)N=C2C)c2ccccc21
Activity (SW-620): 97.77% | Activity (786-0): 115.97% | Activity (OVCAR-5): 86.3% | Activity (OVCAR-8): 88.73% | Activity (SK-MEL-28): 97.08% | Activity (CCRF-CEM): 94.38% | Activity (HOP-62): 102.06% | Activity (SF-268): 101.01% | Activity (K562): 77.68% | Activity (KM12): 90.06% | Activity (HT-29): 105.44% | Activity (MDA-MB-468): 84.91% | Activity (TK-10): 110.49% | Activity (SNB-19): 109.63% | Activity (UACC-257): 88.64% | Activity (MCF7): 79.85% | Activity (NCI-H460): 91.1% | Activity (HL-60(TB)): 99.5% | Activity (BT-549): 89.1% | Activity (NCI/ADR-RES): 91.67% | Activity (EKVX): 54.36% | Activity (A498): 69.09% | Activity (RXF 393): 90.86% | Activity (COLO 205): 113.25% | Activity (DU-145): 101.89% | Activity (SK-MEL-5): 85.6% | Activity (SF-295): 89.63% | Activity (UO-31): 74.52% | Activity (ACHN): 94.59% | Activity (LOX IMVI): 90.56% | Activity (CAKI-1): 73.37% | Activity (OVCAR-4): 82.6% | Activity (M14): 96.28% | Activity (MOLT-4): 75.53% | Activity (UACC-62): 69.6% | Activity (PC-3): 101.22% | Activity [1]: 97.36% | Activity (A549): 104.05% | Activity (MDA-MB-231): 84.32% | Activity (NCI-H522): 104.32% | Activity (HCT-15): 96.63% | Activity (OVCAR-3): 116.71% | Activity (T47D): 69.36% | Activity (SK-OV-3): 94.6% | Activity (NCI-H226): 70.94% | Activity (HOP-92): 72.84% | Activity (HCC 2998): 103.61% | Activity (MDA-MB-435): 84.21% | Activity (NCI-H23): 75.8% | Activity (IGROV-1): 98.62% | Activity (Malme-3M): 106.35% | Activity (SN12C): 101.52% | Activity (SF-539): 97.52% | Activity (NCI-H322M): 79.41% | Activity (SK-MEL-2): 100.76% | Activity (U-251): 98.8% | Activity (SNB-75): 71.75% | Activity (HCT-116): 89.43%
